Tests used:
15N hASF1A(1-156) = 15N hASF1A(1-156) (Homo sapiens, UniProt Q9Y294); experiment: NMR 1H-15N SOFAST HMQC titration of 15N-hASF1A; type: binding
Outline: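 Uniformly 15N-labelled hASF1A(1-156) (M9, 15NH4Cl) at 40 μM in 50 mM tris-HCl pH 7.5, 0.1 mM EDTA, DSS, NaN3, protease inhibitors, 10% D2O. Spectra at 293 or 298 K, 600 MHz, with stepwise test compound additions. Δδ = √(ΔHN² + (0.17ΔN)²), normalised to saturation maximum. Kd fitted against total compound concentration for nine residues shifting >0.07 ppm; mean ± SD reported.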

hASF1A(1-156) = hASF1A(1-156) (Homo sapiens, UniProt Q9Y294); experiment: Isothermal titration calorimetry; type: binding
ASF1 = settings: cited from earlier work
[1] = VP-ITC, 20°C, 50 mM tris-HCl pH 7.5, at least duplicate

Sequence of hASF1A(1-156) (Q9Y294 1-156): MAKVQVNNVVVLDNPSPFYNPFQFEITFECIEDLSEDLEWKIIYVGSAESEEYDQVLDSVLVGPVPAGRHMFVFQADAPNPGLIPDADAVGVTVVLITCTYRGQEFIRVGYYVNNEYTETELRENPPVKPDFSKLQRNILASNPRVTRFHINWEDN
Sequence of 15N hASF1A(1-156) (Q9Y294 1-156): as above

Kd (15N hASF1A(1-156)) | Exchange regime upon 15N-ASF1 titration (15N hASF1A(1-156); NMR titration, chemical shift variation of hASF1A residues) | Kd (hASF1A(1-156)) | Affinities times lower than the P1 to P4 peptide series (hASF1A(1-156); ITC) | N (ITC stoichiometry) (hASF1A(1-156); [1]) | ΔH (hASF1A(1-156); [1]) | −TΔS (hASF1A(1-156); [1]) | Compound | Affinity for ASF1 (ASF1)
4 ± 1 µM | fast exchange rate | 2700 ± 600 nM | 10 to 80 times | 1.0 ± 0.1 | -2.2 ± 0.1 kcal/mol | -4.8 ± 0.2 kcal/mol | CC[C@H](C)[C@H](NC(=O)[C@H](CCCNC(=N)N)NC(=O)NC[C@H](CCC(N)=O)NC(=O)NC[C@H](CC(C)C)NC(=O)NC[C@H](CCCNC(=N)N)NC(=O)NC[C@H](Cc1ccc2ccccc2c1)NC(=O)[C@H](CCCCN)NC(=O)[C@H](CCC(=O)O)NC(C)=O)C(=O)N[C@@H](C)C(N)=O [C2] | –
– | – | – | – | – | – | – | ASTEEKWARLARRIAGAGGVTLDGFG [ip4] | low nanomolar range

Source: PMC7978421 (Science Advances, 2021)
